Measurements taken from ChEMBL document CHEMBL4732057, “Design, synthesis and biological evaluation of second-generation benzoylpiperidine derivatives as reversible monoacylglycerol lipase (MAGL) inhibitors” (Eur J Med Chem, 2021).
Active and inactive are the calls of the source. No cut-off for these calls is given here.

How the values were obtained:
[1] = molecular target: T1, Monoglyceride lipase (Homo sapiens, UniProt Q99685); experiment: Competitive inhibition of human recombinant MAGL using varying concentration of 4-nitrophenylacetate as substrate incubated for 30 mins by microplate reader assay
T1 sequence (Q99685 whole entry): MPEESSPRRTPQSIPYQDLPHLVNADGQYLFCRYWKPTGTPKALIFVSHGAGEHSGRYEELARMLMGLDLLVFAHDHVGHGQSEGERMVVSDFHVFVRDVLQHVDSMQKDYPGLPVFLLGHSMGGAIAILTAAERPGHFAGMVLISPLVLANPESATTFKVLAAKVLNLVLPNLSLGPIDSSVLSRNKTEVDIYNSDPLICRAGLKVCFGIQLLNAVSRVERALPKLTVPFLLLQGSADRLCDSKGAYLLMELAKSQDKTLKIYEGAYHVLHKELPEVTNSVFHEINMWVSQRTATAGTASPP
Outline: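 MAGL 11 ng/well; 4-nitrophenol absorbance recorded. Data fitted by the mixed-model inhibition fit to give Ki.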

[2] = molecular target: T2, Fatty-acid amide hydrolase 1 (Mus musculus) (UniProt O08914); experiment: Inhibition of FAAH in mouse brain membrane up to 30 uM preincubated for 25 mins followed by TAMRA-FP labeling addition and measured after 5 mins by competitive ABPP based analysis; assay type: cell membranes; settings: dose microM <=30, time 30.0 min
T2 sequence (whole entry): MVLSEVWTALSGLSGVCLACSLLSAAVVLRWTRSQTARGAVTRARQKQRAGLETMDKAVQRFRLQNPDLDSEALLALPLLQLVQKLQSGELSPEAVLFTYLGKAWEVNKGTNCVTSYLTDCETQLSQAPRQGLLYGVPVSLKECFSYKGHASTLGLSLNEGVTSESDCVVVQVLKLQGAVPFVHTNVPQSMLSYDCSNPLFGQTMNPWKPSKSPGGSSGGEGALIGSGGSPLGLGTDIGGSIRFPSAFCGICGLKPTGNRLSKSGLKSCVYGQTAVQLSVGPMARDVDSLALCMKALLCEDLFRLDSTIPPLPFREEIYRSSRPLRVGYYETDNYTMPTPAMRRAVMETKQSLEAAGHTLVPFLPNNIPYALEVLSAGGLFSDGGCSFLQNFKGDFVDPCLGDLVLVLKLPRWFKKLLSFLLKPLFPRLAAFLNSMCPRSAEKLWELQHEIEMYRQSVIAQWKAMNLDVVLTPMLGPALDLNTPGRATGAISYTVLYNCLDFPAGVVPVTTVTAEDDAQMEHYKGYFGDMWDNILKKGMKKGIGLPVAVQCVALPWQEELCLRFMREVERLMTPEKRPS
Outline: (§1)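 Mouse brain membranes, 4 mg/mL in PBS, preincubated 25 min at 25 °C with compound at 10 µM or a range of concentrations. Labelled 5 min with TAMRA-FP at 125 nM final. Proteins resolved on 11% SDS-PAGE and scanned for fluorescence.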

[3] = system: OVCAR-3; experiment: Antiproliferative activity against human OVCAR3 cells as reduction in cell growth measured after 96 hrs by Celltiter-glo luminescent assay; assay type: functional, cell-based; settings: OVCAR-3, 96 h
Outline: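 Cell lines kept at 37 °C, 5% CO2; 5 × 10^2 cells per well, compound added the day after seeding at 200 to 0.02 µM. Viability read after 96 h by CellTiter-Glo luminescence. IC50 from logistic dose-response curves, in triplicate; error bars are SD.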

[4] = molecular target: T3, Monoglyceride lipase (Homo sapiens) (UniProt Q99685); experiment: Reversible inhibition of human recombinant MAGL using 4-nitrophenylacetate as substrate preincubated with enzyme for 0 to 60 mins followed by substrate addition by microplate reader assay; settings: time 0-60 min
T3 sequence (whole entry): T1 sequence (Q99685 whole entry)
Outline: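 MAGL (11 ng/well) preincubated with compound in DMSO for 0, 30 or 60 min. Reaction then started with 4-NPA 500 µM stock, same buffer and read-out as the main assay. IC50 at each time; triplicates of two independent experiments.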

[5] = Cytotoxicity against cancer-derived human organoids in HGSOC patient assessed as reduction in cell viability up to 100 uM measured after 96 hrs by Celltiter-glo luminescent assay; assay type: functional, Neoplasm; settings: dose microM <=100
Outline: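 Organoids from three HGSOC patients. Tissue digested with 2 mg/mL collagenase for 30 min, embedded in BME matrix and cultured. Treated at 100 µM, with carboplatin as positive control. Viability read by CellTiter-Glo luminescence.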

[6] = molecular target: T4, Monoglyceride lipase (Mus musculus) (UniProt O35678); experiment: Inhibition of MAGL in mouse brain membrane preincubated for 25 mins followed by TAMRA-FP labeling addition and measured after 5 mins by competitive ABPP based analysis; assay type: cell membranes; settings: time 30.0 min; outline: as §1
T4 sequence (whole entry): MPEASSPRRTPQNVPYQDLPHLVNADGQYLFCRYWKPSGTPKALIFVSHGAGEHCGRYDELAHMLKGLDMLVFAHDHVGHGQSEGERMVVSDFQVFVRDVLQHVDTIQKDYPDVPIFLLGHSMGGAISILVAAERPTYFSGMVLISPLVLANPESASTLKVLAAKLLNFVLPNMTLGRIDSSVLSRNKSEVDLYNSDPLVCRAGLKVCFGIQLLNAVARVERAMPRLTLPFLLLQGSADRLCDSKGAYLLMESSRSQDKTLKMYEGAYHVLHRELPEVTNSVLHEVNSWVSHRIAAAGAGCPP

[7] = molecular target: T5, Fatty-acid amide hydrolase 1 (Homo sapiens, UniProt O00519); experiment: Inhibition of FAAH in human U937 cells assessed as reduction in [3H]ethanolamine formation using [ethanolamine-1-3H]AEA as substrate incubated for 15 mins by liquid scintillation spectroscopy; assay type: cell-based, U-937
T5 sequence (O00519 whole entry): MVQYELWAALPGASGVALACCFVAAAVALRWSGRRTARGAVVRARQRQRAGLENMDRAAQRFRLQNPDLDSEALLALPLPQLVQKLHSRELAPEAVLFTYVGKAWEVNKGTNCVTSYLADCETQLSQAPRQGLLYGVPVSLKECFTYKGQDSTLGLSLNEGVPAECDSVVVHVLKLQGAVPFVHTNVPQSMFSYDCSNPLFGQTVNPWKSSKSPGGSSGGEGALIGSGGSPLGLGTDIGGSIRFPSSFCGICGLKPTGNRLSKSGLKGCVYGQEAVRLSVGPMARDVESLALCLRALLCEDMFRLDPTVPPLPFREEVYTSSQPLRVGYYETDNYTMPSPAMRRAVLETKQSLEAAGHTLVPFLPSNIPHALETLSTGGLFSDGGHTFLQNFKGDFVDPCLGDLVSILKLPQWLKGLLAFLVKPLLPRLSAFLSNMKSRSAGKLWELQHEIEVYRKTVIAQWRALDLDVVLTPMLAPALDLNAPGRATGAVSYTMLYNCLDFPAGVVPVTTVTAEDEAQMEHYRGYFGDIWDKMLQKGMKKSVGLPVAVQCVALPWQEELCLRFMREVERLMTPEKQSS
Outline: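 Intact U937 cells (1.0 × 10^6) in Tris-HCl 10 mM, EDTA 1 mM, 0.1% BSA, pH 8, given compound at 37 °C. Then 15 min at 37 °C with shaking. MAGL: 10 µM 2-OG plus 0.5 nM [3H]2-OG. FAAH: 1 µM AEA plus 2 nM [3H]AEA. Aqueous-phase tritium counted; three experiments in triplicate.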

[8] = molecular target: T4, Monoglyceride lipase (Mus musculus); experiment: Inhibition of MAGL in mouse brain membrane at 10 uM preincubated for 25 mins followed by TAMRA-FP labeling addition and measured after 5 mins by competitive ABPP based analysis; assay type: cell membranes; settings: time 30.0 min; outline: as §1

Row | Ki [1] [µM] | inhibition [2] | IC50 [3] [µM] | inhibition [4] | inhibition [6] | IC50 [7] [µM] | inhibition [8] | Compound | inhibition (INH) [5] [%]
1 | 0.03 | inactive | > 100 | Active | Dose-dependent effect | > 10 | Active | O=C(c1ccc(Cc2ccccc2)cc1)C1CCN(C(=O)c2cc(O)c(F)cc2F)CC1 | 18
2 | 0.011 | inactive | > 100 | Active | Dose-dependent effect | > 10 | Active | O=C(c1ccc(Sc2ccccc2)cc1)C1CCN(C(=O)c2cc(O)c(F)cc2F)CC1 | 42
3 | 0.027 | inactive | > 100 | Active | Dose-dependent effect | > 10 | Active | O=C(c1ccc(Sc2ccccc2)cc1)C1CCN(C(=O)c2cc(O)ccc2F)CC1 | 42
4 | 0.037 | inactive | 20.7 | Active | Dose-dependent effect | > 10 | Active | O=C(c1ccc(Cc2ccccc2)cc1)C1CCN(C(=O)c2cc(O)ccc2F)CC1 | 42
